The list is not random: actives were taken first. Their share in the collection is about 2.5%.
NR2E3 ag-1: agonists of human nuclear receptor NR2E3; hit rate 0.12% among 320,000; inhibition of corepressor binding, % at 4.78 µM; GST-NR2E3/biotin-RetCOR TR-FRET, 1536-well; Q9Y5X4;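 active = percent inhibition above the cutoff of mean plus 3 SD of all tested compounds, set per screening campaign, cut at about 20% in these data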
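Material – GST-tagged NR2E3 plus biotinylated RetCOR corepressor · Quantity – NR2E3 fusion 1.35 nM · Times – 5 h incubation at 4 °C · Medium – pH 7.5 Tris-based buffer · Technique – TR-FRET, Eu(K)-anti-GST donor, streptavidin-D2 acceptor, ex 340, em 617/671 nm · Benchmarks – high control biotin, low control 0.6% DMSO · Format – 1536-well plates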
JMJD2C inh: blocks human GASC-1 demethylase activity. GST-JMJD2C(1-420) H3K9me3 demethylation, DELFIA europium. inhibition, % at 2.35 µM. hit rate 0.069% among 330,000. AID 2099;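 active = more than half of a compound's replicate wells show inhibition beyond 50%, single wells judged on their own value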;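 note: signal counts dimethyl H3K9 product captured on neutravidin plate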
ADAM17 inh: ADAM17 inhibition, QFRET primary screen; recombinant ADAM17, EDANS/DABCYL FRET peptide cleavage; inhibition, % at 6.95 µM; hit rate 0.83% among 370,000; AID 720648;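 active = inhibition above the mean of compounds lying between control limits plus 3 SD, set per campaign, cut at about 8.5% in these data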
KLK7 zymogen act: proKLK7 (human) activation, primary screen; AID 652039; activation, % at 7 µM; hit rate 0.9% among 370,000; purified proKLK7, EDANS-DABCYL substrate fluorescence; 100% is mature enzyme control, 0% vehicle; P49862;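 active = activation above the mean of all tested compounds plus 3 SD, computed per campaign excluding outliers beyond control limits, cut at about 13% in these data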
NR2E3 ag-2: activates human NR2E3 receptor; inhibition of corepressor binding, % at 3.98 µM; CHO-S Gal4-NCOR/VP16-NR2E3 two-hybrid, luciferase; Q9Y5X4; hit rate 0.35% among 360,000;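 active = inhibition above the mean of all tested compounds plus 3 SD, cut at about 70% in these data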;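 note: higher means lower luciferase signal from less NR2E3 corepressor binding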
ADAM10 inh: ADAM10 inhibition, QFRET primary screen; recombinant ADAM10, EDANS/DABCYL FRET peptide cleavage, 3 h; inhibition, % at 7 µM; hit rate 0.62% among 370,000; AID 720582;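 active = inhibition above a per-campaign cutoff equal to the mean of compounds falling between control-based bounds plus 3 SD, cut at about 20% in these data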
Target sequence (O14672 214-748 limits assumed): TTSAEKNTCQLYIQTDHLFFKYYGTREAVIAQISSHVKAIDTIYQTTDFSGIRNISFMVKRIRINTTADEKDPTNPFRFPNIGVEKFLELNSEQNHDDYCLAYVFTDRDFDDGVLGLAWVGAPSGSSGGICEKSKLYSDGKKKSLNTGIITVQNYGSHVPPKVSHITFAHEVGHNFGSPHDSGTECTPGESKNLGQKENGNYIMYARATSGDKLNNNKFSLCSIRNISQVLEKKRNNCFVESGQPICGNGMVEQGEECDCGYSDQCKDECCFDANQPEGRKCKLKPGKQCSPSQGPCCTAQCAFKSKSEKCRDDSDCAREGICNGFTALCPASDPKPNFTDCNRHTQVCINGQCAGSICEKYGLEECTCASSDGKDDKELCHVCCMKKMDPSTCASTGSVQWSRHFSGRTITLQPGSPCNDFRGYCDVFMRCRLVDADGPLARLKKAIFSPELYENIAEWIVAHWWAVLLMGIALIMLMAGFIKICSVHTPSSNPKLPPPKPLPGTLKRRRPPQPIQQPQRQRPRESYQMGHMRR
ADAM10 confirm: confirmation of inhibitors of human ADAM10. shares compounds with ADAM10 inh. ADAM10 QFRET peptide cleavage, EDANS fluorescence. inhibition, % at 6.95 µM. hit rate 1% among 2,100;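 active = inhibition above about 20% chosen separately for each screening run, limit read from the data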
ADAM17 ctr: counter-screen for ADAM10 exosite inhibitors: inhibitors of human ADAM17 | ADAM17 QFRET peptide cleavage, EDANS fluorescence | AID 743214 | inhibition, % at 6.95 µM | shares compounds with ADAM10 inh | hit rate 0.5% among 2,100;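 active = mean triplicate inhibition above the solvent-only control wells' mean plus 3 SD, cut at about 12% in these data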
Each line names hits and unclear results; the compound was inactive in the other large screens (follow-up assays come after a bar, where shown).

CCOc1ccc(N2C(=O)CC(NCC#N)C2=O)cc1 (stereo not drawn)	none
CCNc1ccc(S(=O)(=O)NCCN(C)C)cc1[N+](=O)[O-]	none
O=C(COC(=O)c1cc(S(=O)(=O)N2CCOCC2)ccc1Cl)c1ccc[nH]1	none (no result: NR2E3 ag-1, JMJD2C inh)
O=C(CNC(=O)c1ccccc1)NCCCSc1ccccc1	none (no result: NR2E3 ag-1, JMJD2C inh)
COc1cc(C(O)c2nc(-c3cccc(C(F)(F)F)c3)cs2)ccc1F (stereo not drawn)	ADAM10 inh 21 (no result: NR2E3 ag-1, JMJD2C inh) | ADAM10 confirm inactive | ADAM17 ctr inactive
COCCCN(C(=O)c1cc2c(s1)CCCCC2)c1c(N)n(Cc2ccccc2)c(=O)[nH]c1=O	ADAM10 inh 20 | ADAM10 confirm inactive | ADAM17 ctr inactive
CCOc1cc(CNc2ncn[nH]2)ccc1OCC(=O)NC(C)(C)C	none
Cn1cccc1Cc1nnc(SCC(=O)Nc2ccccc2)n1-c1ccc(F)cc1	ADAM10 inh 79 | ADAM10 confirm inactive | ADAM17 ctr inactive
CC(C)C(=O)N(c1ccc2oc(=O)sc2c1)S(=O)(=O)c1cccs1	ADAM10 inh 22.4 | ADAM10 confirm inactive | ADAM17 ctr inactive
O=C(CSc1nnc(COc2ccccc2)n1-c1ccc(Cl)cc1)Nc1ccc(OCc2ccccc2)cc1	none (no result: NR2E3 ag-1, JMJD2C inh, NR2E3 ag-2)
CC(O)(c1cccc(F)c1)c1nc(-c2csc3ccccc23)cs1 (stereo not drawn)	ADAM10 inh 22.8 (no result: NR2E3 ag-1, JMJD2C inh) | ADAM10 confirm inactive | ADAM17 ctr inactive
Cc1ccsc1/C=N/NC(=O)c1nnn(-c2nonc2N)c1CN(C)c1ccccc1	ADAM10 inh 21.8 | ADAM10 confirm inactive | ADAM17 ctr inactive
OC(c1ccc(F)cc1)c1nc(-c2ccc(F)c(Cl)c2)cs1 (stereo not drawn)	ADAM10 inh 20 (no result: NR2E3 ag-1, JMJD2C inh) | ADAM10 confirm inactive | ADAM17 ctr inactive
C/C(=N\NC(=O)CCc1ccc(S(=O)(=O)N2CCOCC2)cc1)c1ccc(Br)cc1	none
COc1ccc(N(CC(O)Cn2cnc3ccccc32)S(=O)(=O)c2ccc(C)cc2)cc1 (stereo not drawn)	ADAM10 inh 21.6 | ADAM10 confirm inactive | ADAM17 ctr inactive
CCc1c(C(=O)NNC(=S)Nc2ccc(S(=O)(=O)Nc3ncccn3)cc2)csc1C	ADAM10 inh 23.0 | ADAM10 confirm inactive | ADAM17 ctr inactive
O=C(Nc1ccc(Cl)cc1)c1ccc2sc([C@@H]3O[C@H](CO)[C@@H](O)[C@H]3O)nc2c1	none (no result: NR2E3 ag-1, JMJD2C inh)
O=S(=O)(Nc1ccc2c(c1)OCCO2)c1ccc(Br)s1	ADAM10 inh 21.1 | ADAM10 confirm inactive | ADAM17 ctr inactive
COC(=O)C1CCCN(C(=O)C2CCN(S(=O)(=O)c3ccccc3[N+](=O)[O-])CC2)C1 (stereo not drawn)	none (no result: NR2E3 ag-1, JMJD2C inh, NR2E3 ag-2)
Cc1cc(C)nc(N/N=C/c2ccccc2OCc2ccc([N+](=O)[O-])cc2)n1	ADAM10 inh 28 | ADAM10 confirm inactive | ADAM17 ctr inactive
CC(C)c1cc(C(C)C)c(S(=O)(=O)N2CCCC(C(=O)N3CCN(Cc4ccccc4)CC3)C2)c(C(C)C)c1 (stereo not drawn)	none (no result: NR2E3 ag-1, JMJD2C inh, NR2E3 ag-2)
CSc1nnc(CSCc2ccc(Cl)cc2Cl)n1-c1ccccc1	ADAM10 inh 23 | ADAM10 confirm inactive | ADAM17 ctr inactive
COc1ccccc1N1C(=O)C(Cl)=C(Nc2ccccc2O)C1=O	ADAM10 inh 22 (no result: NR2E3 ag-1) | ADAM10 confirm inactive | ADAM17 ctr inactive
CSc1ccc(CSCC(=O)N2CCN(S(=O)(=O)c3ccc(C)cc3C)CC2)cc1	ADAM10 inh 24.0 | ADAM10 confirm inactive | ADAM17 ctr inactive
O=S(Cc1ccc(Br)cc1)Cc1nnc(SCc2ccc(Br)cc2)n1-c1ccccc1 (stereo not drawn)	ADAM10 inh 22 | ADAM10 confirm inactive | ADAM17 ctr inactive
COc1cc(CNc2nc3c(C)cc(C)cc3s2)ccc1O	ADAM10 inh 21.8 | ADAM10 confirm inactive | ADAM17 ctr inactive
C[C@H]1CCCCO[C@H](CN(C)C(=O)Nc2ccc(F)cc2)[C@@H](C)CN([C@@H](C)CO)C(=O)c2cc(NC(=O)Nc3ccc4c(c3)OCO4)ccc2O1	ADAM10 inh 23 (no result: NR2E3 ag-1, JMJD2C inh) | ADAM10 confirm inactive | ADAM17 ctr inactive
CCCn1c2ccccc2c2cnn(CC(=O)NC3CCCC(C)C3C)c(=O)c21 (stereo not drawn)	none
CCOC(=O)c1ccc(S(=O)(=O)N2CC(=O)Nc3ccccc32)cc1	none
CCC(=O)N1Cc2cc(C(=O)Nc3nccs3)nc(-c3cccc(-c4ccccc4OC)c3)c2[C@H]1CCO	none (no result: NR2E3 ag-1, JMJD2C inh)
CCCn1c(-c2ccc[nH]c2=O)nc2ccccc21	none
Cc1ccc(NC(=O)c2cccc(S(=O)(=O)N(C)c3ccccc3)c2)cc1S(=O)(=O)N1CCOCC1	ADAM10 inh 21 | ADAM10 confirm inactive | ADAM17 ctr inactive
Cc1sc2nc(CSc3ccccc3)nc(N3CCC(C(N)=O)CC3)c2c1C	ADAM10 inh 20.1 | ADAM10 confirm inactive | ADAM17 ctr inactive
COc1cccc(CNC(=O)CCC2CCCN(c3cc(C)nc(N)n3)C2)c1 (stereo not drawn)	none
O=C(NCCc1ccccc1)c1oc2ccccc2c1COc1ccccc1	ADAM10 inh 19.9 | ADAM10 confirm inactive | ADAM17 ctr inactive
CCCCCC1NC(=O)NC1CCCCCC(=O)O (stereo not drawn)	none
COc1ccccc1NC(=O)Cc1csc(NC(=S)Nc2ccc(C)cc2)n1	ADAM10 inh 33 | ADAM10 confirm inactive | ADAM17 ctr inactive
C[C@@H]1CN([C@H](C)CO)C(=O)c2cc(NC(=O)Nc3ccc(C(F)(F)F)cc3)ccc2O[C@H]1CN(C)C(=O)Nc1ccc(F)cc1	ADAM10 inh 35 (no result: NR2E3 ag-1, JMJD2C inh) | ADAM10 confirm inactive | ADAM17 ctr inactive
CC(C)CC1C(=O)N(Cc2cn(CCC3OCCO3)nn2)CCS(=O)(=O)N1Cc1ccc(-c2ccccc2)cc1 (stereo not drawn)	none (no result: NR2E3 ag-1, JMJD2C inh)
Cc1ccc(Nc2c([N+](=O)[O-])cc(C(=O)N3CC(=O)Nc4ccccc43)cc2[N+](=O)[O-])c(C)c1	ADAM10 inh 20.4 | ADAM10 confirm inactive | ADAM17 ctr inactive
COc1ccccc1C(=O)NCCC(=O)Nc1ccc(S(=O)(=O)N2CC(C)CC(C)C2)cc1 (stereo not drawn)	ADAM17 inh 9.6, ADAM10 inh 28.9 | ADAM10 confirm inactive | ADAM17 ctr inactive
CC1CCCC(C)N1C(=C(Cl)Cl)C(=C1SCCS1)[N+](=O)[O-] (stereo not drawn)	ADAM10 inh 21 | ADAM10 confirm inactive | ADAM17 ctr inactive
Nc1nc2c(F)c(F)c(F)cc2s1	none
